From the RNAGym collection of RNA variant scans (doi:10.1126/science.aae0568)
This sample holds only a part of the variants without activity.

B1: tRNA (parent)
chain: GUUCCGUUGGCGUAAUGGUAACGCGUCUCCCUCCUAAGGAGAAGACUGCGGGUUCGAGUCCCGUACGGAACG

Variants of: B1
Assay: yeast fitness relative to wild type (ratio to wild type); higher = fitter; tRNA-Arg(CCU), competitive growth, 37 C, YPD
Procedure, shortened: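 The tRNA-Arg(CCU) gene variants were made by chemical synthesis with a 3% per-site mutation rate at 69 sites and inserted at the native genomic locus of Saccharomyces cerevisiae. After pooling, the strains were competed in YPD at 37°C for 24 hours in six parallel replicates. Gene amplicons from the start population and each end population were read by 100-nucleotide paired-end sequencing, and Darwinian fitness relative to wild type was taken from genotype frequency changes. Genotypes needed ≥ 100 starting reads, and estimates < 0.5 were set to 0.5.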

Row | Variant | yeast fitness
1 | C33G G41C C61G A65U | ≤ 0.5
2 | C33G G56C A70U | 0.727
3 | C33G G48A C66G A70C | 0.524
4 | C34A G41A | 0.782
5 | C33A U35A G68C | ≤ 0.5
6 | C33U U47C A57G | ≤ 0.5
7 | C33U C34G C62A | ≤ 0.5
8 | C33G G51A | 0.626
9 | C33G G51C | ≤ 0.5
10 | C33U G41A C61G | ≤ 0.5
11 | C34A C49A C60G A65C | ≤ 0.5
12 | C33G A36C C66U | 0.502
13 | C34A A45C G68A | 0.614
14 | C34A A37G G41A | ≤ 0.5
15 | C33G G56C C62U | ≤ 0.5
16 | C33G A45C | 0.684
17 | C33A U35C C60A | ≤ 0.5
18 | C33G A37C A45C | ≤ 0.5
19 | C33U C34G C66U | 0.542
20 | C33G G41C A43C G67C | ≤ 0.5
21 | C33U C62U | 0.717
22 | C34A G51A C61G A69U | 0.606
23 | C33U G44A A65G | 0.606
24 | C34A A37U G63C | ≤ 0.5

Row | Variant | yeast fitness
25 | C33U G50C A57C | 0.623
26 | C33G C62U A70C | 0.618
27 | C34A A42U A69U | ≤ 0.5
28 | C33A G58C | 0.647
29 | C33G A57C | ≤ 0.5
30 | C33G A57U | ≤ 0.5
31 | C33G C60U A69U | ≤ 0.5
32 | C34A A36C | 0.511
33 | C34A A36G | 0.741
34 | C34A A36U | 0.518
35 | C33U U47C | 0.713
36 | C34A C60G | 0.664
37 | C33U U59A A70G | ≤ 0.5
38 | C33G G52C C61U | 0.566
39 | C34A A40G U47A C66G A69C A70C | 0.693
40 | C33U A65C C66U | 0.59
41 | C33G C34U G38C | ≤ 0.5
42 | C33U G44A | 0.652
43 | C34A A40G C66U | ≤ 0.5
44 | C33U A37G C49U A57U | ≤ 0.5
45 | C34A G38C A43U G68A | ≤ 0.5
46 | C34A A42C C60G | ≤ 0.5
47 | C34A G67A | 0.652
48 | C33G A36C | ≤ 0.5

Row | Variant | yeast fitness
49 | C33G A36U | 0.589
50 | C33G U47C C62A | 0.601
51 | C33G C34U U53C C61U | ≤ 0.5
52 | C33U C49U G51C | 0.512
53 | C33U G38A C49U C61A | ≤ 0.5
54 | C33G G56C | 0.679
55 | C33U C34G A45C C60A | ≤ 0.5
56 | C33G G48A U64A | 0.613
57 | C33U A36U G51C A69U | 0.551
58 | C33G A42G G44A U64C | ≤ 0.5
59 | C33U G51A A57U | ≤ 0.5
60 | C34A A36G A65C G68C | ≤ 0.5
61 | C33G C34A A43G C55A | 0.635
62 | C33G U54C | 0.519
63 | C33G U54G | ≤ 0.5
64 | C33G U54A | ≤ 0.5
65 | C34A A45U | 0.698
66 | C33U G38A C46U U64C | 0.536
67 | C34A C55A | 0.566
68 | C34A A57U | 0.529
69 | C33G C46U C60U | ≤ 0.5
70 | C34A A37G A57U | 0.616
71 | C33G G38A G41A | ≤ 0.5
72 | C34A G44A A57U | ≤ 0.5

Row | Variant | yeast fitness
73 | C33G A42G C49U G67A | ≤ 0.5
74 | C33U G41C | 0.708
75 | C33U G41A | 0.721
76 | C33U A45C A57U U59C | ≤ 0.5
77 | C33G C34G A43C G48C C62U | ≤ 0.5
78 | C33G A36U G44A U59C | 0.611
79 | C33U A43G U47C | 0.563
80 | C33U G56U A65G | ≤ 0.5
81 | C33A G56C A70C | 0.574
82 | C33G A37G A43C U47C G58C | ≤ 0.5
83 | C33U A40C A45C | 0.561
84 | C33G C66G | 0.604
85 | C33U C49A G58C A69U | 0.52
86 | C34A G44C G68A | ≤ 0.5
87 | C33U C46G C49U | 0.632
88 | C33G A42G G52A C62A | ≤ 0.5
89 | C33U A36G | 0.662
90 | C34A G44C A57U C62U | ≤ 0.5
91 | C34A C49G G50A U64A | 0.551
92 | C33G C62G | 0.597
93 | C33G G63C | ≤ 0.5
94 | C33G A36G G39C G67U | ≤ 0.5
95 | C33G U47A U64G | 0.77
96 | C33A U64A A70C | ≤ 0.5

Row | Variant | yeast fitness
97 | C33U G67A | 0.776
98 | C33U G67C | 0.839
99 | C33U A65G | 0.665
100 | C34A A42C U59A G67C | ≤ 0.5
101 | C34A A42U A43C | 0.629
102 | C33U G38A G41U C46U | ≤ 0.5
103 | C33U A42C C62A | ≤ 0.5
104 | C33G G51A C55A | ≤ 0.5
105 | C33U C55U C60U | ≤ 0.5
106 | C33G C34G U35C C46U | ≤ 0.5
107 | C33G G52C C61U U64C | ≤ 0.5
108 | C33G A36U G39A A57U | ≤ 0.5
109 | C33U A42G | 0.622
110 | C33U A42U | 0.729
111 | C34A C62G | 0.675
112 | C33U A40C A45C C60G A65C | ≤ 0.5
113 | C33U U47C G48A G58A | 0.506
114 | C34A C49U G50C G58A | 0.869
115 | C33U U64A | 0.677
116 | C33U A40C | 0.777
117 | C33U A40U | 0.616
118 | C33G A43C C62A G67C | 0.743
119 | C33A U35G C49U | 0.904
120 | C34A A36U C55G C66A | ≤ 0.5

Row | Variant | yeast fitness
121 | C33G G41C G56C G58A U59C G63C A65U | ≤ 0.5
122 | C33G C55U G56C A69C | 0.831
123 | C33G A36C C46A | ≤ 0.5
124 | C33A U35A U64C G68C | ≤ 0.5
125 | C34A U47A C61G | ≤ 0.5
126 | C34A A69C | 0.752
127 | C34A A69U | 0.858
128 | C34A G52C C60G | 0.544
129 | C33U C49U G51C C55U | ≤ 0.5
130 | C33G C34A A40C | ≤ 0.5
131 | C33G C34G U35A G44A | ≤ 0.5
132 | C33U G38A C60G U64C | ≤ 0.5
133 | C34A A70U | 0.924
134 | C34A U35A C49A C55U | ≤ 0.5
135 | C33U A37U C62U | ≤ 0.5
136 | C33U G51C | ≤ 0.5
137 | C33G G44C | 0.735
138 | C33U C61U | 0.734
139 | C33U A36G A45C A57U U59C | ≤ 0.5
140 | C33G A36U A57U | 0.581
141 | C33U G41C G68C A69U | ≤ 0.5
142 | C33U G48C | 0.778
143 | C34A G56C G58A G63C A65U | ≤ 0.5
144 | C34A A36G U47C | ≤ 0.5

Row | Variant | yeast fitness
145 | C34A G44C | 0.574
146 | C34A G39A | 0.734
147 | C33G A45C C66A | 0.514
148 | C34A A42U A65C | ≤ 0.5
149 | C33U A40C A45C U59G C60U | ≤ 0.5
150 | C33U A42U G68A A70G | 0.534
151 | C33G C49A | 0.628
152 | C33A U53A C60G | 0.681
153 | C33U G68A | 0.679
154 | C34A A37U U54C | 0.542
155 | C33G U47A C61U A69U | 0.573
156 | C33G G38C A70C | 0.705
157 | C33G U47G C66U | 0.56
158 | C33U U64G A70C | 0.555
159 | C33U G58U C61A | ≤ 0.5
160 | C33G G41C A43C C61U C66U | ≤ 0.5
161 | C33U A43G A70U | 0.637
162 | C33G A69C A70U | 0.611
163 | C33U U53C | 0.574
164 | C34A C46U U47A U59G | ≤ 0.5
165 | C33U G58C C62A C66G | ≤ 0.5
166 | C33A U54G | 0.518
167 | C33A U54C | 0.561
